According to ChEMBL document CHEMBL4350961, “Discovery of Pyrrolo[3,2- d]pyrimidin-4-one Derivatives as a New Class of Potent and Cell-Active Inhibitors of P300/CBP-Associated Factor Bromodomain” (J Med Chem, 2019):
Active and inactive are the calls of the source. The calls are words filed in the database; no cut-off is given here.

Experiments:
[1] = target: Transcription initiation factor TFIID subunit 1 (Homo sapiens) (UniProt P21675); test: Binding affinity to human N-terminal His-tagged TAF1 bromodomain1 assessed as change in melting temperature at 10 uM by SYPRO orange dye-based fluorescence assay
Method in brief: (§1)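 Thermal shift with His-tagged human bromodomain at 2 μM final in 10 mM HEPES pH 7.5, 500 mM NaCl. Compound at 10 μM final with 0.1% DMSO; SYPRO Orange at 1:1000. Equilibrated 3 min at 25 °C, then heated from 25 to 95 °C at 1 °C/min. Melting temperature shift taken from fluorescence; at least duplicate.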

[2] = target: Serine/threonine-protein kinase DCLK2 (Homo sapiens) (UniProt Q8N568); test: Inhibition of recombinant human DCAMKL2 (376 to end residues) at 10 uM using KKLNRTLSFAEPG as substrate measured after 40 mins in presence of [gamma33P]ATP by scintillation counting method
[3] = target: Mitogen-activated protein kinase kinase kinase 5 (Homo sapiens) (UniProt Q99683); test: Inhibition of recombinant human ASK1 (649 to 946 residues) at 10 uM using myelin basic protein as substrate measured after 40 mins in presence of [gamma33P]ATP by scintillation counting method
[4] = target: Ribosomal protein S6 kinase alpha-4 (Homo sapiens) (UniProt O75676); test: Inhibition of recombinant human MSK2 (2 to end residues) at 10 uM using GRPRTSSFAEGKK as substrate measured after 40 mins in presence of [gamma33P]ATP by scintillation counting method
[5] = target: Bromodomain testis-specific protein (Homo sapiens) (UniProt Q58F21); test: Binding affinity to human partial length BRDT bromodomain 1 (N21 to E137 residues) expressed in bacterial expression system at 1 uM by BROMOscan assay
Method in brief: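 BROMOscan bromodomain cross-screen run by an outside service, compound at 1 µM against 32 recombinant bromodomains. Binding given as percent of control.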

[6] = organism: Homo sapiens; test: Inhibition of recombinant full-length human AURKA I31F mutant at 10 uM using LRRASLG as substrate measured after 40 mins in presence of [gamma33P]ATP by scintillation counting method
[7] = target: Serine/threonine-protein kinase ULK1 (Homo sapiens) (UniProt O75385); test: Inhibition of human ULK1 (1 to 314 residues) using casein as substrate measured after 40 mins in presence of [gamma33P]ATP by scintillation counting method
[8] = tested on: Hepatocyte growth factor receptor (Homo sapiens), P08581 [Y1230C]; test: Inhibition of recombinant human MET A1209G/V1290L/Y1248C mutant (974 to end residues) at 10 uM using KKKGQEEEYVFIE as substrate measured after 40 mins in presence of [gamma33P]ATP by scintillation counting method
[9] = target: Bromodomain and PHD finger-containing protein 3 (Homo sapiens) (UniProt Q9ULD4); test: Binding affinity to human N-terminal His-tagged BRPF3 assessed as change in melting temperature at 10 uM by SYPRO orange dye-based fluorescence assay; method in brief: as §1
[10] = target: Calcium/calmodulin-dependent protein kinase type II subunit gamma (Homo sapiens) (UniProt Q13555); test: Inhibition of recombinant full-length human CaMK2gamma (1 to 330 residues) at 10 uM using calmodulin as substrate measured after 40 mins in presence of [gamma33P]ATP by scintillation counting method
[11] = target: Testis-specific serine/threonine-protein kinase 3 (Homo sapiens) (UniProt Q96PN8); test: Inhibition of recombinant full-length human TSSK3 at 10 uM using AMARAASAAALARRR as substrate measured after 40 mins in presence of [gamma33P]ATP by scintillation counting method
[12] = tested on: RAC-gamma serine/threonine-protein kinase (Homo sapiens), Q9Y243 [S472D]; test: Inhibition of recombinant full-length human PKBgamma S472D mutant (117 to end residues) at 10 uM using GRPRTSSFAEGKK as substrate measured after 40 mins in presence of [gamma33P]ATP by scintillation counting method
[13] = target: cAMP-dependent protein kinase catalytic subunit PRKX (Homo sapiens) (UniProt P51817); test: Inhibition of recombinant full-length human PrKX at 10 uM using RRRLSFAEPG as substrate measured after 40 mins in presence of [gamma33P]ATP by scintillation counting method
[14] = target: Histone acetyltransferase KAT2A (Homo sapiens, UniProt Q92830); test: Binding affinity to human N-terminal His-tagged GCN5 assessed as change in melting temperature at 10 uM by SYPRO orange dye-based fluorescence assay; method in brief: as §1
[15] = target: Serine/threonine-protein kinase Nek3 (Homo sapiens) (UniProt P51956); test: Inhibition of recombinant full-length human NEK3 at 10 uM using myelin basic protein as substrate measured after 40 mins in presence of [gamma33P]ATP by scintillation counting method
[16] = tested on: Hepatocyte growth factor receptor (Homo sapiens), P08581 [D1228N]; test: Inhibition of recombinant human MET A1209G/V1290L/D1246N mutant (974 to end residues) at 10 uM using KKKGQEEEYVFIE as substrate measured after 40 mins in presence of [gamma33P]ATP by scintillation counting method
[17] = tested on: Hepatocyte growth factor receptor (Homo sapiens), P08581 [Y1230H]; test: Inhibition of recombinant human MET A1209G/V1290L/Y1248H mutant (974 to end residues) at 10 uM using KKKGQEEEYVFIE as substrate measured after 40 mins in presence of [gamma33P]ATP by scintillation counting method
[18] = target: Serine/threonine-protein kinase BRSK1 (Homo sapiens) (UniProt Q8TDC3); test: Inhibition of recombinant human BrSK1 (2 to end residues) at 10 uM using KKKVSRSGLYRSPSMPENLNRPR as substrate measured after 120 mins in presence of [gamma33P]ATP by scintillation counting method
[19] = target: Protein kinase C beta type (Homo sapiens) (UniProt P05771); test: Inhibition of recombinant human PKCbeta2 (2 to end residues) at 10 uM using histone H1 as substrate measured after 40 mins in presence of [gamma33P]ATP by scintillation counting method
[20] = target: Serine/threonine-protein kinase tousled-like 1 (Homo sapiens) (UniProt Q9UKI8); test: Inhibition of recombinant full-length human TLK1 at 10 uM using casein as substrate measured after 40 mins in presence of [gamma33P]ATP by scintillation counting method
[21] = target: Serine/threonine-protein kinase PRP4 homolog (Homo sapiens) (UniProt Q13523); test: Inhibition of human PRP4 (663 to end residues) using casein as substrate measured after 40 mins in presence of [gamma33P]ATP by scintillation counting method
Method in brief: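 Kinase panel of 422 kinases screened by Eurofins KinaseProfiler at a single test-compound concentration of 10 µM.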

[22] = target: Myosin-IIIb (Homo sapiens) (UniProt Q8WXR4); test: Inhibition of recombinant full-length human MYO3B (1 to 326 residues) at 10 uM using RLGRDKYKTLRQIRQ as substrate measured after 40 mins in presence of [gamma33P]ATP by scintillation counting method
Sequence of Myosin-IIIb (Homo sapiens) (Q8WXR4 whole entry, the tested form may be a part): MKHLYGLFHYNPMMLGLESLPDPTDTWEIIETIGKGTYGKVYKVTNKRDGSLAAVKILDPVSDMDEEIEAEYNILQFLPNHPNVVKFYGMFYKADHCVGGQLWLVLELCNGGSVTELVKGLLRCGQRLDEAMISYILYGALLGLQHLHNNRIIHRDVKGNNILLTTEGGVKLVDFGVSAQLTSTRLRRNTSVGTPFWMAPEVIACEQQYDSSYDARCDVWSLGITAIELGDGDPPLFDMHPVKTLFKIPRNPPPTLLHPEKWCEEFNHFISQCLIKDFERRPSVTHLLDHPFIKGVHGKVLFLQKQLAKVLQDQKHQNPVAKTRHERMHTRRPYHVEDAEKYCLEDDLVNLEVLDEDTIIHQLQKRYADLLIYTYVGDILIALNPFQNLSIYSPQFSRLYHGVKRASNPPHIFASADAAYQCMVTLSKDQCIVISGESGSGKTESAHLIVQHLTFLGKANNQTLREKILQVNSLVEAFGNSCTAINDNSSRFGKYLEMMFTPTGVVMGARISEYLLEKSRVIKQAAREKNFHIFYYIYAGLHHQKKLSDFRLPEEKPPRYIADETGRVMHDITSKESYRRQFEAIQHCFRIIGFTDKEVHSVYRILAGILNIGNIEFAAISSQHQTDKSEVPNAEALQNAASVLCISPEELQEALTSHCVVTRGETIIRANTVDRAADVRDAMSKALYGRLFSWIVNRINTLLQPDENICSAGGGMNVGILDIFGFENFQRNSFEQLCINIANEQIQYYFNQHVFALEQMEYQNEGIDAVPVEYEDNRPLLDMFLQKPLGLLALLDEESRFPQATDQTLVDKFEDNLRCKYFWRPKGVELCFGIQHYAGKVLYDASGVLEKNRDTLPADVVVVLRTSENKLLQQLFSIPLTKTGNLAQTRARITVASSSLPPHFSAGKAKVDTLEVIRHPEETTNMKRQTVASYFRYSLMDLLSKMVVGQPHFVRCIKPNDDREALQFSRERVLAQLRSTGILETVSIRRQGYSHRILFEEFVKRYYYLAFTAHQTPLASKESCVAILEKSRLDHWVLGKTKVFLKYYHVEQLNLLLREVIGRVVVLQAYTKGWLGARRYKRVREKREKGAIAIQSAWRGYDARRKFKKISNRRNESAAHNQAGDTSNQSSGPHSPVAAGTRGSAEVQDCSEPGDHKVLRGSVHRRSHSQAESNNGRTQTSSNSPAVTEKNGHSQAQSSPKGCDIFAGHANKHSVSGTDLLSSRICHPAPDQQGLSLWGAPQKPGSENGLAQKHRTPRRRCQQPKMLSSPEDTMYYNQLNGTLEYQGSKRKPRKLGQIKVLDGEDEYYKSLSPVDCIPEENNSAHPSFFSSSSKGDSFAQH

Sequence of Hepatocyte growth factor receptor (Homo sapiens), P08581 [D1228N] (P08581 whole entry D1228N): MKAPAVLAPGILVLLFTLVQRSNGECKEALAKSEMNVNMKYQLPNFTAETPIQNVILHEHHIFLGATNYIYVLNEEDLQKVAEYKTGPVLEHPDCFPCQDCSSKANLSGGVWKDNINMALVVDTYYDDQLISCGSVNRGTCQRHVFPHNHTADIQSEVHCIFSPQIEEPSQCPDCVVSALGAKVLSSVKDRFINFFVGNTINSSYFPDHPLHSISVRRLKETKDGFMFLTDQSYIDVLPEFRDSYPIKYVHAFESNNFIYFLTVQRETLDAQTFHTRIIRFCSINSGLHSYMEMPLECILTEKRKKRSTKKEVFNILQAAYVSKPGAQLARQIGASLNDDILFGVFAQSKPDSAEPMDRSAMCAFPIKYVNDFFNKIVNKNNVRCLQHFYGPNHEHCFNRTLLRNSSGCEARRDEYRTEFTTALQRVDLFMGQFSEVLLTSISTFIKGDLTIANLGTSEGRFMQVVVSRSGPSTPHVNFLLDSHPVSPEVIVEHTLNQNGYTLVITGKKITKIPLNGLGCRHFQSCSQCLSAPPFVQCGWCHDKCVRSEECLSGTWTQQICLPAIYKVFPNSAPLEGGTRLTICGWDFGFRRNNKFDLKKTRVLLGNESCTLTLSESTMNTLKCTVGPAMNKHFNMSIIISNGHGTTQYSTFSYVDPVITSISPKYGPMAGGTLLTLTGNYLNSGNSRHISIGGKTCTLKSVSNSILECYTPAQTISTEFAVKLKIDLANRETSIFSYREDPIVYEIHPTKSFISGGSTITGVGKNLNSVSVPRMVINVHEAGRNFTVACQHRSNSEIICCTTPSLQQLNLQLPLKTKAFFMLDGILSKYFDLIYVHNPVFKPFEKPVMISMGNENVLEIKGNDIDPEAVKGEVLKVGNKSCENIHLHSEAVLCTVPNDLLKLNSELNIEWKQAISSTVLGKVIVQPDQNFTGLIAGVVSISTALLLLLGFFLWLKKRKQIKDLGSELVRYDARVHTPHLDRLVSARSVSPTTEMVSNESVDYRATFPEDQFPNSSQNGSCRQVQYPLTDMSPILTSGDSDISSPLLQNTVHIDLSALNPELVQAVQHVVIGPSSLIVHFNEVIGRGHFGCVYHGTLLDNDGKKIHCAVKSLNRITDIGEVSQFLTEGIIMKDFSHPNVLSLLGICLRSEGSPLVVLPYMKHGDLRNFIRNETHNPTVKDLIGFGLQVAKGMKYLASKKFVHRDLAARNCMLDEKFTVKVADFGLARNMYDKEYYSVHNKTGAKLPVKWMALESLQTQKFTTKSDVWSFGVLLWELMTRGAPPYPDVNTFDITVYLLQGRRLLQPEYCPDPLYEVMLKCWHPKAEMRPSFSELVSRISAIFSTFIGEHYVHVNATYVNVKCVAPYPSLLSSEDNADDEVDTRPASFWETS
Sequence of Hepatocyte growth factor receptor (Homo sapiens), P08581 [Y1230C] (P08581 whole entry Y1230C): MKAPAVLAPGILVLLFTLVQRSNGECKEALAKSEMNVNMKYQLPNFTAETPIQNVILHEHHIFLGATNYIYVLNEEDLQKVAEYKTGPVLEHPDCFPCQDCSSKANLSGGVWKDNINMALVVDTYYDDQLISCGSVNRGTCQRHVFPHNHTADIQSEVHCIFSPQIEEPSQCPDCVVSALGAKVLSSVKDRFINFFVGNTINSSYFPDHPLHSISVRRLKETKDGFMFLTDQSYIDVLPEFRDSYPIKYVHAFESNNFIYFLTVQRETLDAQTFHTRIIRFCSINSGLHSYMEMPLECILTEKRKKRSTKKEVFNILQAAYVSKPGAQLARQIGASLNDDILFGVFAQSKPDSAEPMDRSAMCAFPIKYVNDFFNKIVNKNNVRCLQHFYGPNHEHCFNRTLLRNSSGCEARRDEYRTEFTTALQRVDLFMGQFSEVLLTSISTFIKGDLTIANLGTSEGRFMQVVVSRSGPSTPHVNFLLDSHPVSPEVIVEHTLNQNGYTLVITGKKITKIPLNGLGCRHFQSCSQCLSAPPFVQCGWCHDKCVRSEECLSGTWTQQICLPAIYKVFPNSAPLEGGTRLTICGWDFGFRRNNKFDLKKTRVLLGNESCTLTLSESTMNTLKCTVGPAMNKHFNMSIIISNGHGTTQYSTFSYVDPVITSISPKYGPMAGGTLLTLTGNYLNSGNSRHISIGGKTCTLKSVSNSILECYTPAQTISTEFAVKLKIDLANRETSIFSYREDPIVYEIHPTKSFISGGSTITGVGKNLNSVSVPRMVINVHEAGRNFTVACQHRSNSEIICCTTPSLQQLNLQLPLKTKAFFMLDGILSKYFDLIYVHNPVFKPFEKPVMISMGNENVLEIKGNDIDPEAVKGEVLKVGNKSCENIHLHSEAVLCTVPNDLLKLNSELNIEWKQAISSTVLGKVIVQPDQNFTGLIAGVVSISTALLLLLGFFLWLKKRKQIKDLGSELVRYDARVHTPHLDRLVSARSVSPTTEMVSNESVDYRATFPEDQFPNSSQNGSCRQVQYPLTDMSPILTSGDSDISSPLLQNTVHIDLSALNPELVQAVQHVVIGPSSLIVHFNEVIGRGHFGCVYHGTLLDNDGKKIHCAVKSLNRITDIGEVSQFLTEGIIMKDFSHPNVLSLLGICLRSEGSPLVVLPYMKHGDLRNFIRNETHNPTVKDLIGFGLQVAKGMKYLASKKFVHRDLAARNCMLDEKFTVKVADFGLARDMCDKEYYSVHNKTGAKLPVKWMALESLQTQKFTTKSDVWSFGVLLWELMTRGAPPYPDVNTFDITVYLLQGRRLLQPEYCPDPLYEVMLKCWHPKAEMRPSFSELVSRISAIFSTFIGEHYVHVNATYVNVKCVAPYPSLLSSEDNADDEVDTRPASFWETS
Sequence of Testis-specific serine/threonine-protein kinase 3 (Homo sapiens) (Q96PN8 whole entry): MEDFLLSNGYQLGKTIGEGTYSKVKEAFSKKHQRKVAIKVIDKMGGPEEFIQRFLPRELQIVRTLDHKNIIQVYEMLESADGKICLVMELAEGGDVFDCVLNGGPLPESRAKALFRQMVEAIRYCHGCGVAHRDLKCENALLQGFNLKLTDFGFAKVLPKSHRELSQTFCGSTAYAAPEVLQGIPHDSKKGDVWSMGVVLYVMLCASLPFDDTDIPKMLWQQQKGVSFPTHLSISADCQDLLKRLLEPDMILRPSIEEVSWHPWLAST
Sequence of cAMP-dependent protein kinase catalytic subunit PRKX (Homo sapiens) (P51817 whole entry): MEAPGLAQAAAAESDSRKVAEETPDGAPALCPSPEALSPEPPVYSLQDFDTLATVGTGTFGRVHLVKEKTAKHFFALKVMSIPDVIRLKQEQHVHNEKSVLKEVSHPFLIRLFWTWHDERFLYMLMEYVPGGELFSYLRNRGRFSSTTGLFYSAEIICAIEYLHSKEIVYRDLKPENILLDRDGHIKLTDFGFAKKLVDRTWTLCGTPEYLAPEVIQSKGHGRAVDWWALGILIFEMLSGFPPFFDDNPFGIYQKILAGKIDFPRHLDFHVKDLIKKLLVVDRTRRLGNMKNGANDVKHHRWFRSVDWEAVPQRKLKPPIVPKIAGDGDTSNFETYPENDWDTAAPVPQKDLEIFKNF

In the case of CN1C[C@H](Nc2nc3cc[nH]c3c(=O)n2C)C[C@H](c2ccc3c(c2)OCCO3)C1, the ΔTm [1] is reported as 0.2 °C, the inhibition [2] is reported as “inactive” and the inhibition [3] is reported as “inactive”. The inhibition [4] was “inactive”, the Activity [5] was “inactive” and the inhibition [6] was “inactive”. The inhibition [7] was “inactive”, the inhibition [8] was “inactive” and the ΔTm [9] was 1.7 °C. The inhibition [10] was “inactive”, the inhibition [11] was “inactive” and the inhibition [12] was “inactive”. The inhibition [13] was “inactive”, the ΔTm [14] was 7.3 °C and the inhibition [15] was “inactive”. The inhibition [16] was “inactive”, the inhibition [17] was “inactive” and the inhibition [18] was “inactive”. The inhibition [19] was “inactive”, the inhibition [20] was “inactive” and the inhibition [21] was “inactive”. The inhibition [22] was “inactive”.
